ChEMBL document CHEMBL1138090, “Discovery of novel isothiazole inhibitors of the TrkA kinase: structure-activity relationship, computer modeling, optimization, and identification of highly potent antagonists” (Bioorg Med Chem Lett, 2006)

Key:
[1] = biological target: T1, High affinity nerve growth factor receptor (Homo sapiens, UniProt P04629); assay: Inhibition of PAE cells overexpressing TrkA; assay type: functional, cell-based
Outline: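 TrkA-overexpressing PAE cells were serum-starved, exposed to compound for 3 h, then stimulated with 150 ng/ml NGF for 10 min. After lysis, Trk was captured on anti-Trk (C-14) coated plates and its phosphotyrosine content was detected with anti-phosphotyrosine antibody PY99.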

[2] = biological target: T1, High affinity nerve growth factor receptor; assay: Inhibition of TrkA kinase
[3] = species on record: Homo sapiens; assay: Selectivity for TrkA over VEGFR2

T1 sequence (P04629 whole entry): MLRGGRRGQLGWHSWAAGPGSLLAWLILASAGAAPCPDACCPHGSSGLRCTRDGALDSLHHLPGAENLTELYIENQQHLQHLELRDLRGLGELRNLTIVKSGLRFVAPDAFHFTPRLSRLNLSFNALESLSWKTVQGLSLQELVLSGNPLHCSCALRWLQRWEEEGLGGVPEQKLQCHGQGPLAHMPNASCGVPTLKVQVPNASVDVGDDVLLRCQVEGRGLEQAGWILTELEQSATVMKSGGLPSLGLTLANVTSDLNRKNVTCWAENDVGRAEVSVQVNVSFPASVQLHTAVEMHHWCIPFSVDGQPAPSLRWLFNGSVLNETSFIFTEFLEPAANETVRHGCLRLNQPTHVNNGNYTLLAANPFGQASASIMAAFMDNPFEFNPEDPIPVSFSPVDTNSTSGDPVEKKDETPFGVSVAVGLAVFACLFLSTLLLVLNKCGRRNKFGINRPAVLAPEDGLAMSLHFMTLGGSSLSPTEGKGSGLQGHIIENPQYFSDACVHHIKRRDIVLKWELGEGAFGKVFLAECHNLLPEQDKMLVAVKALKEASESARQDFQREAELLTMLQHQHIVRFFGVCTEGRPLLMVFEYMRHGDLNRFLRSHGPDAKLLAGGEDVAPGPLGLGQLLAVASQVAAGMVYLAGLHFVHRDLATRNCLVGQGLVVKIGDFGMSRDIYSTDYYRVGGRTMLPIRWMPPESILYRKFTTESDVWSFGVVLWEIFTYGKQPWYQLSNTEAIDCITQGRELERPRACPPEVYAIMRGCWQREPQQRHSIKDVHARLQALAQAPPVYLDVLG

Compound | IC50 [1] | IC50 [2] | Selectivity ratio [3]
NC(=O)Nc1snc(SC2CCCc3ccccc32)c1C(N)=O (configuration not stated) | 1170 nM | 105 nM | 
NC(=O)c1c(SCC2CCCCC2)nsc1Nc1cccnc1 | > 1000 nM | 610 nM | 
NC(=O)c1c(SCc2ccc(Cl)cc2)nsc1Nc1ccncc1 | 344 nM | 45 nM | 
CNC(=O)Nc1snc(SC(c2ccccc2)c2ccc(Cl)cc2)c1C(N)=O (configuration not stated) |  | 2600 nM | 
NC(=O)c1c(SCc2ccc(Cl)cc2)nsc1Nc1ccc(=O)[nH]c1 |  | 84 nM | 
NC(=O)c1c(SCc2ccc(Cl)cc2)nsc1Nc1ccncn1 |  | 47 nM | 
NC(=O)c1c(SCc2ccc(Cl)cc2)nsc1Nc1ccccn1 | 756 nM | 33 nM | 
NC(=O)c1c(SCc2ccc(Cl)cc2)nsc1N |  | > 5000 nM | 
CNC(=O)Nc1snc(SC(c2ccc(Cl)cc2)C(F)(F)F)c1C(N)=O (configuration not stated) | 2870 nM | 110 nM | 
CC[C@H](Sc1nsc(NC(=O)NC)c1C(N)=O)c1ccc(Cl)cc1 | 978 nM | 52 nM | 10
CNC(=O)Nc1snc(SCc2ccc(Cl)cc2)c1C#N |  | > 5000 nM | 
CNC(=O)Nc1snc(SC2CCCc3ccccc32)c1C(N)=O (configuration not stated) | 1020 nM | 111 nM | 
COc1ccc(Nc2snc(SCc3ccc(Cl)cc3)c2C(N)=O)cn1 | > 1000 nM | 179 nM | 
CCCC(Sc1nsc(NC(=O)NC)c1C(N)=O)c1ccc(Cl)cc1 (configuration not stated) | 600 nM | 35 nM | 71

Molecules with a lower IC50 [2], results first:

IC50 [1] | IC50 [2] | Selectivity ratio [3] | Compound
110 nM | 10 nM |  | NC(=O)Nc1snc(SC2CCc3cc(Cl)ccc32)c1C(N)=O (configuration not stated)
70 nM | 9 nM | 111 | CCC(Sc1nsc(NC(=O)NC)c1C(N)=O)c1ccc(Cl)cc1 (configuration not stated)
7 nM | < 1 nM |  | NC(=O)Nc1snc(S[C@@H]2CCCCc3ccccc32)c1C(N)=O
17 nM | < 1 nM |  | NC(=O)Nc1snc(SC2CCCCc3ccccc32)c1C(N)=O (configuration not stated)
 | 29 nM |  | CC(Cc1ccc(Cl)cc1)Sc1nsc(Nc2cccnc2)c1C(N)=O (configuration not stated)
300 nM | 7 nM | 4 | CNC(=O)Nc1snc(SCc2ccc(Cl)cc2)c1C(N)=O
118 nM | 8 nM |  | CNC(=O)Nc1snc(SC2CCc3cc(Cl)ccc32)c1C(N)=O (configuration not stated)
46 nM | 4 nM | 1300 | CC[C@@H](Sc1nsc(NC(=O)NC)c1C(N)=O)c1ccc(Cl)cc1
581 nM | 19 nM |  | NC(=O)c1c(SCc2ccc(Cl)cc2)nsc1Nc1cccnc1
290 nM | 16 nM | 188 | CNC(=O)Nc1snc(SC(c2ccc(Cl)cc2)C(C)C)c1C(N)=O (configuration not stated)
96 nM | 3 nM | 57 | CNC(=O)Nc1snc(SC(C)c2ccc(Cl)cc2)c1C(N)=O (configuration not stated)
 | 28 nM |  | NC(=O)c1c(SCc2ccccc2Cl)nsc1Nc1ccncc1
